Laboratory results reported in publication PMC5499931 (OncoTargets and therapy, 2017).
Entries after “also recorded” stand apart in the source; their conditions may differ. *1 amine or outer side, *2 acyl side, *3 side chain or, on linkers, in order; H or OH if unused. Where a SMILES comes first, the peptide text is derived from it. Side-chain parts run from the residue outwards. [ ]: non-standard residue; d: D form. The star is where a group is joined. Ethylenediamine = C(CN[*:2])N[*:1]; Hyp = O=C(O)[C@@H]1C[C@@H](O)CN1; Phg = N[C@H](C(=O)O)c1ccccc1; CO = O=C([*:1])[*:2]; Bn = c1ccc(C*)cc1

Tests used:
[1] = test system: patients with advanced carcinoid syndrome refractory to octreotide LAR; conditions: pasireotide LAR 60 mg vs octreotide LAR 30 mg; cited from earlier work
[2] = Pasireotide plasma concentrations; assay type: in vivo; conditions: human, im
[3] = test system: patients with advanced NETs; test: MTD/dose-limiting toxicity; assay type: in vivo, human; conditions: 80 and 120 mg; first two treatment cycles
How it was run: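 Dose escalation in cohorts of 3–6 patients, starting at 80 mg IM every 28 days. Later doses were chosen in 20 mg multiples by a two-parameter Bayesian logistic regression model with overdose control. Intra-patient escalation was not allowed; de-escalation was permitted. DLT window was the first two 28-day cycles. Evaluable patients had two injections with sufficient safety evaluation, or a DLT. MTD was defined as the highest dose with expected DLT in ≤33%.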

[4] = test system: patients with advanced NETs; test: AEs regardless of study drug relationship; assay type: in vivo, human
How it was run: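 Open-label, multicentre phase I in adults with advanced, well- or moderately differentiated NETs progressing within the prior 12 months; HbA1c >7.0% excluded. Test compound given as long-acting IM injection every 28 days. Safety set was everyone receiving at least one dose, grouped by first dose received. AEs coded by MedDRA 18.0; laboratory abnormalities graded by CTCAE 3.0.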

[5] = test system: patients with advanced NETs; test: Bradycardia; assay type: in vivo, human; conditions: for Odds ratio [95% CI] of bradycardia (HR <40 bpm) for a 1.5-fold increase in pasireotide concentration: logistic regression, not statistically significant
How it was run: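 HR recorded by 24-hour Holter on Cycle 1 Day 1 and Cycle 2 Day 1 in all patients. Bradycardia, defined as minimum HR <40 bpm, was analysed by pooling vital signs, 12-lead ECG and Holter data. Post hoc review covered dose-escalation cohorts plus the 120 mg expansion cohort. Dosing was IM every 28 days.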

| Molecule | Tumor control rate at month 6 [1] | Cmax ([2]; 80 mg) | Cmax ([2]; 120 mg) | Protocol-defined dose-limiting toxicities (DLTs) [3] | AEs of any grade, patients ([4]; 80 mg) | AEs, Total ([4]; 80 mg i.m./28 days (n=13), Grade 3/4) | AEs, Total ([4]; 80 mg i.m./28 days (n=13), all grade) | AEs of any grade, patients ([4]; 120 mg) | AEs, Total ([4]; 120 mg i.m./28 days (n=16), Grade 3/4) | AEs, Total ([4]; 120 mg i.m./28 days (n=16), all grade) | AEs, Total ([4]; all patients, 80 or 120 mg (N=29), Grade 3/4) | AEs, Total ([4]; all patients, 80 or 120 mg (N=29), all grade) | Incidence of bradycardia (HR <40 bpm) ([5]; 120 mg (5/16), Holter assessment, post hoc) | Odds ratio [95% CI] of bradycardia (HR <40 bpm) for a 1.5-fold increase in pasireotide concentration ([5]; day time (6 am through 10 pm)) | Odds ratio [95% CI] of bradycardia (HR <40 bpm) for a 1.5-fold increase in pasireotide concentration ([5]; night time (10 pm through 6 am)) |
| --- | --- | --- | --- | --- | --- | --- | --- | --- | --- | --- | --- | --- | --- | --- | --- |
| octreotide [octreotide LAR] | 46.2% | – | – | – | – | – | – | – | – | – | – | – | – | – | – |
| NCCCC[C@@H]1NC(=O)[C@@H](Cc2c[nH]c3ccccc23)NC(=O)[C@H](c2ccccc2)NC(=O)[C@@H]2C[C@@H](OC(=O)NCCN)CN2C(=O)[C@H](Cc2ccccc2)NC(=O)[C@H](Cc2ccc(OCc3ccccc3)cc2)NC1=O [Pasireotide LAR, pasireotide] (cyclo([Hyp]([CO-Ethylenediamine])[Phg][dW]KY(Bn)F)) | – | 13.7 ± 11.5 ng/mL | 23.2 ± 31.4 ng/mL | No protocol-defined dose-limiting toxicities; also recorded: no protocol-defined DLTs | 92% | 9 (69.2) n (%) | 12 (92.3) n (%) | 100% | 11 (68.8) n (%) | 16 (100) n (%) | 20 (69.0) n (%) | 28 (96.6) n (%) | 31% | 1.67 [0.38–7.34] | 2.02 [0.49–8.29] |
